This is a sample that favours compounds with a hit; in the whole collection about 3.6% have one here.
PERK inhibitor: block of dimerizer-induced PERK translation repression, primary screen, PERK inhibitor project, CHO PERK-DD cells, SEAP luminescence, HTS | Eukaryotic translation initiation factor 2-alpha kinase 3 (Homo sapiens), Q9NZJ5 | CHO PERK-DD fusion, SEAP luminescence translation reporter | inhibition, % at 5.6 µM | 220,000 tested, 0.17% active | AID 1416, 2008;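 active = inhibition above the mean inhibition of all tested compounds plus 3 SD, set separately per screening campaign, cut at about 2.9% in these data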;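 also: PERK kinase domain activated by AP20187 dimerizer at 100 nM; 0% = DMSO with dimerizer and 100% = rapamycin at 8.4 µM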
PolyA inhibitor: polyadenylation inhibitors in yeast reporter cells, primary screen, luminescence, S. cerevisiae; S. cerevisiae SKY197-pL101 polyadenylation reporter, beta-gal luminescence; efflux-impaired pdr1/pdr3 knockout yeast; score 100 = 6 SD above DMSO; activity score, % at 12 µM; 300,000 tested, 0.02% active;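 active = lowest replicate activity score at least 50, where 100 means six control SD above control mean; inconclusive = lowest score under 50 but half or more replicates reach 50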;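 also: yeast exposed to compound for 9 h at 30 °C; higher score means more reporter readthrough which indicates perturbed polyadenylation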
Hsp70 activator: Hsp70 transcriptional activators, primary screen, cell-based, HeLa, Hsp70 promoter luciferase, luminescence, 10 µM; activation, % at 10 µM; HeLa Hsp70 promoter luciferase reporter; scaled: vehicle 0, proteasome-inhibitor control 100%; 200,000 tested, 0.04% active; AID 1203, 2008;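 active = activation above the mean across all tested compounds plus 3 SD, cutoff set per campaign, cut at about 5.5% in these data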;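 also: 100% = MG132 at 30 µM as the positive control and 0% = DMSO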
STAT3 act: IL-6 driven STAT3 reporter potentiators, primary screen, U3A cells, luciferase, luminescence, MLSCN library. IL-6 STAT3-luciferase reporter; 100% = signal with IL-6 EC80 alone. activation (% of control), % at 5.6 µM. 190,000 tested, 0.91% active;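 active = activation above the screen-wide mean of compound activation plus 3 SD, cut at about 130% in these data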;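 also: 0% = background luminescence of wells with medium and substrate only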
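Test system: human U3A cells carrying STAT3-luciferase construct; control set: IL-6-only wells as 100% reference; timing: compound pre-incubation 1 h before IL-6, then 6 h stimulation at 37 °C; also added: IL-6 stimulus at 33 ng/mL final; evaluation: % activation versus median of IL-6-stimulated wells; detection: reporter luminescence signal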
HSF1 inh: HSF1 inhibitors in luciferase reporter cells, primary screen, cell-based, NIH3T3, luminescence; NIH3T3-HGL HSE-luciferase, MG132-induced, luminescence 8 h; active compounds read low; activity change, negative = inhibition, % at 7.5 µM (by protocol); 300,000 tested, 0.77% active;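 active = more than half of replicate wells show activity change below -50%, luminescence cut by over half; inconclusive = some wells, but at most half, below -50%; inactive = no replicate well below -50%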;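 also: luciferase reports HSF-1 transcriptional activity via heat shock element; 0% = median of DMSO wells and -100% = zero luminescence signal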
AHR activator: AHR activators, primary screen, cell-based, luminescence, luciferase reporter, human; Aryl hydrocarbon receptor (Homo sapiens), P35869; AHR-responsive luciferase reporter cells; activation, % at 5 µM; 320,000 tested, 2.5% active; AID 2796, 2010; in the data active = activation above about 47%;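 also: 0% = vehicle wells and 100% = reference agonist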
Target sequence (P35869 whole entry, looked up): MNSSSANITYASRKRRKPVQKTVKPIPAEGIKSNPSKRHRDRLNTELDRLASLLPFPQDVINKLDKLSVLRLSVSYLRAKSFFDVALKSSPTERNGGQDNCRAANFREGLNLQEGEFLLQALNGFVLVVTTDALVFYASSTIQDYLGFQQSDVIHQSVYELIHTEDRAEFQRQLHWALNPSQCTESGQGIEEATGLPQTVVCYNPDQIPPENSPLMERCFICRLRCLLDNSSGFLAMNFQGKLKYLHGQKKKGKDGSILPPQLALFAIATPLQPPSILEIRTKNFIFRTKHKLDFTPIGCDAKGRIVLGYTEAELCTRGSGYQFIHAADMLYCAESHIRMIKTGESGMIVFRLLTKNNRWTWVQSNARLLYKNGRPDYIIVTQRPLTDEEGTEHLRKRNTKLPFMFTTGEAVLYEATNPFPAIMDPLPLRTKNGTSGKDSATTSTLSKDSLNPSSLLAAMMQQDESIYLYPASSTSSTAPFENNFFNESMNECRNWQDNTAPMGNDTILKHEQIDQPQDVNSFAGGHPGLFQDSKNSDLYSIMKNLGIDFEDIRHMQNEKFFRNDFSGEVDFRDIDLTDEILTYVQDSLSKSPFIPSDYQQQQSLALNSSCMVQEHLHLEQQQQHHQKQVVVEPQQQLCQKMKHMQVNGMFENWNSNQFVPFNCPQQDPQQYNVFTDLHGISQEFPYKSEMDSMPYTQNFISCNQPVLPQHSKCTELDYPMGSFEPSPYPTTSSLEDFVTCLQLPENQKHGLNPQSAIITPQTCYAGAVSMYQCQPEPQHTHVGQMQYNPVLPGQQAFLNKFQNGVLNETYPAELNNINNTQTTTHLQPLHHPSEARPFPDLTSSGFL
AHR act confirm: AHR activators, confirmation, cell-based, luminescence, luciferase reporter, human. shares compounds with AHR activator. human cells, AHR-responsive luciferase reporter. activation, % at 9 µM. 2,300 tested, 87% active. AID 2845, 2010; in the data active = activation above about 49%;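 also: HepG2 hepatoma cells carrying a DRE-driven firefly luciferase reporter; 0% = vehicle wells and 100% = reference agonist wells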
PXR counter: human PXR activators, counter-screen for AHR activator project, cell-based, luciferase luminescence | shares compounds with AHR activator | cell-based PXR reporter | activation, % at 11.6 µM | 2,300 tested, 88% active; in the data active = activation above about 11%;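 also: human hepatoma DPX-2 cells expressing full-length human PXR; 0% = DMSO and 100% = reference agonist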
An asterisk follows results filed as active; ? = inconclusive; . = no result shown.

SMILES	PERK inhibitor	PolyA inhibitor	Hsp70 activator	STAT3 act	HSF1 inh	AHR activator	AHR act confirm	PXR counter
CCOc1ccc(NC(=S)N2CCN(CCN3C(=O)c4cccc5cccc(c45)C3=O)CC2)cc1	1	8	0	114	-20	89*	108*	55*
COc1ccc(NC(=O)CSc2nc3ccccc3cc2Cc2ccccc2)cc1	0	26	0	89	7	2	.	.
CCCn1c(CNc2ccc(Br)cc2)nc2ccccc21	0	-6	0	76	19	101*	93*	51*
O=C(c1sccc1-c1ccccc1)N1CCN(S(=O)(=O)c2ccccc2F)CC1	.	1	.	.	-1	-1	.	.
C=C(C)c1cccc(C(C)(C)NC(=O)Nc2ccc(Cl)cn2)c1	1	-4	0	99	8	91*	95*	73*
Nc1nc2ccc(C(=O)Nc3ccccc3)cc2s1	0	6	0	156*	10	100*	137*	48*
CN(C1CC(C)(C)NC(C)(C)C1)S(=O)(=O)CC12CCC(CC1=O)C2(C)C (stereo unspecified)	1	-5	.	.	-3	-2	.	.
CC(C)CC(=O)N=C1SC2CS(=O)(=O)CC2N1Cc1ccccc1Cl (stereo unspecified)	0	11	.	.	6	0	.	.
COc1ccccc1NC(=O)CN(Cc1ccco1)C(=O)c1ccc(Cl)nc1	0	17	0	102	-1	85*	109*	62*
COc1cc2ncnc(Nc3ccc4c(c3)OCO4)c2cc1OC	.	-8	.	.	-3	104*	101*	25*
CCOCc1nnc(NC(=O)c2cccs2)s1	2	7	0	109	3	33	.	.
CN(CC1CCOCC1)C(=O)CC1C(=O)NCCN1Cc1cccc(C(F)(F)F)c1 (stereo unspecified)	.	-20	.	.	1	.	.	.
OCCCNc1nc(-c2ccc(Cl)cc2)nc2ccccc12	.	-25	.	.	-10	88*	104*	62*
O=[N+]([O-])c1ccc(NCCc2ccccc2)c(Br)c1	.	-12	.	.	-41	114*	104*	12*
NC(=O)c1cc2ccccc2o/c1=N\NC(=O)c1ccncc1	0	10	0	104	-4	127*	137*	15*
O/N=C1\CCCc2c1nc(-c1ccccc1F)n2O	0	-9	.	.	-2	5	.	.
O=[N+]([O-])c1ccc(Sc2nc3ccccc3o2)c([N+](=O)[O-])c1	0	-93	0	106	194	6	.	.
Cc1cccc(NC(=S)N/N=C/c2c[nH]c3ccccc23)c1	0	8	0	104	24	135*	87*	19*
COc1ccc(Nc2ncnc3ccc(Br)cc23)cc1OC	.	-4	.	.	-28	86*	72*	18*
CNC(=O)c1cc2c(-c3ccccc3)nn(C)c2s1	.	4	.	.	-3	99*	114*	24*
CCCC1=Nc2cc(C(=O)NCCCN3CCOCC3)ccc2Sc2ccccc21	.	-14	.	.	2	3	.	.
CCCCn1c(N)c(N(CC)C(=O)COc2ccc(C#N)cc2)c(=O)[nH]c1=O	.	.	.	.	.	-2	.	.
COc1ccccc1NC(=O)c1ccc(NC(=O)COC(=O)C2CCCCC2)cc1	1	-1	0	104	7	8	.	.
COc1cc(SC)ccc1C(=O)Nc1ccc2c(c1)CCC2	.	9	.	.	61	41	.	.
O=C(NCc1cccnc1)c1cnc2sccn2c1=O	1	-4	0	103	-4	81*	40	4
SMILES	PERK inhibitor	PolyA inhibitor	Hsp70 activator	STAT3 act	HSF1 inh	AHR activator	AHR act confirm	PXR counter
O=C(N/N=C/c1ccc2c(c1)OCO2)c1ccc(Br)o1	0	18	0	111	21	175*	120*	22*
Cc1cccc(-n2c(=O)[nH]c3c(C(N)=O)nc(-c4ccccc4Cl)nc32)c1	0	0	0	106	0	94*	72*	12*
COc1ccc(OC)c(Nc2nc(NCCO)c3ccccc3n2)c1	.	67*	.	.	-2	88*	85*	35*
CC(C)c1ccc(NC(=O)c2ccc3snnc3c2)cc1	.	-7	.	.	22	14	.	.
COc1cccc(-c2nn(C)c3sc(C(=O)NCCCN(C)Cc4ccccc4)cc23)c1	.	-3	.	.	8	13	.	.
COc1cccc(-c2nn(C)c3sc(C(=O)NCc4ccco4)cc23)c1	-1	8	0	92	24	95*	130*	44*
CCSc1nc2sc3c(c2c(=O)n1-c1ccccc1)CCN(C(C)C)C3	.	3	.	.	-6	.	.	.
O=C(Nc1nc2ccc(Cl)cc2s1)C1CC1	.	-56	.	.	28	114*	77*	19*
COCC(=O)NC1(c2nnnn2CCOC(=O)Nc2ccc(Cl)cc2)CCCCC1	0	-3	0	95	15	2	.	.
O=C(N/N=C/c1ccncc1)c1ccc(COc2cccc3cccnc23)cc1	0	5	0	100	-10	9	.	.
COc1cc(S(=O)(=O)Nc2ccc3nc(C)sc3c2)ccc1NC(C)=O	.	.	.	.	.	-6	.	.
Cc1ccc(COc2ccc(CNCCCN3CCCCCC3=O)cc2)cc1	.	4	.	.	1	0	.	.
O=C(O)c1ccccc1C(=O)NC1Cc2ccccc2C1	2	-3	.	.	1	-3	.	.
Cc1ccc(C)c(N2CCN(Cc3nnnn3C3CCCCC3)CC2)c1	-1	3	0	110	-5	5	.	.
COc1cccc(-c2nc(C(N)=O)c3[nH]c(=O)n(-c4ccccc4)c3n2)c1OC	0	-7	0	96	-9	88*	61*	10*
COc1cccc(-n2c(SCC(=O)NCC3CCCO3)nc3c([nH]c4ccccc43)c2=O)c1 (stereo unspecified)	.	-6	.	.	-4	88*	128*	89*
CCCS(=O)(=O)Nc1cccc(-c2nc3cccnc3s2)c1	-1	-4	.	.	-6	91*	99*	40*
Cc1cc(C(=O)COC(=O)c2ccc3c(c2)OCO3)c(C)n1Cc1cccs1	0	9	0	71	1	-3	.	.
CCCn1nc(NC(=O)c2cccs2)c2cc3cc(C)ccc3nc21	-3	-37	.	.	3	18	.	.
O=C1[C@@H]2Cc3c([nH]c4ccccc34)C(c3cccc([N+](=O)[O-])c3)N2C(=O)CN1C1CCN(Cc2ccccc2)CC1 (stereo partly specified)	.	12	.	.	14	18	.	.

Screens deposited in PubChem BioAssay by several laboratories.
